Holding throughout (format): cell-based
One assay concerns P. falciparum C2B. Particulars: 48 h, 72 h and 96 h assays (all time points). In outline:
(§1)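 Sorbitol-synchronised ring stages in O+ erythrocytes, run as 48 h (1% parasitaemia, 1% haematocrit, label at start), 72 h (0.25%, 2.5%, label ~48 h) or 96 h (0.1%, 2%, medium change plus label ~72 h). Read-out was [3H]-hypoxanthine incorporation by scintillation. IC50 by log-linear interpolation against 0.5% DMSO; triplicate wells, ≥2 independent assays. RI = resistant-line IC50/3D7 IC50. Controls: chloroquine (Dd2), atovaquone (C2B), cycloguanil (FCR3).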

The next assay concerns P. falciparum Dd2. The gist of the method:
as §1

In assay [1] the test system is human embryonic kidney (Hek293) cells. Nature of the assay: Human cell cytotoxicity assay, HEK293. Conditions: HEK293, read-out: HEK293 IC50. The gist of the method:
(§2)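 NFF and HEK293 cells were grown in RPMI 1640 with 10% FCS and 1% streptomycin at 37 °C and 5% CO2. Exposure was 72 h. Growth inhibition was taken against matched DMSO controls. IC50 came from log-linear interpolation, as the mean ± SD of three independent experiments, each in triplicate.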

The subject of a further assay is P. falciparum 3D7. Nature of the assay: [3H]-hypoxanthine incorporation growth inhibition assay, P. falciparum 3D7. Particulars: for IC50: mean ± SD.
Assay [2] deals with P. falciparum 3D7 parasites. Nature of the assay: Isopentenyl pyrophosphate. Conditions: for rescue of growth inhibitory activity by IPP supplementation: 96 h assay, 200 μM IPP; for IC50: Plasmodium falciparum, 3D7, 96 h. The gist of the method:
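3D7 ring stages, sorbitol-synchronised, in O+ erythrocytes (0.1% parasitaemia, 2% haematocrit). Two identical 96 h assays ran in parallel, one with and one without 200 μM IPP. At ~72 h medium was replaced with fresh medium containing [3H]-hypoxanthine, incubated 24 h more, frozen, harvested and counted. Clindamycin was the positive control. IC50 by log-linear interpolation; triplicate wells, ≥3 independent experiments; unpaired t-test.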

Assay [3] concerns Neonatal foreskin fibroblast (NFF) cells. The assay can be described thus: Human cell cytotoxicity assay, NFF. Particulars: read-out: NFF IC50. The gist of the method: as §2
The mark [4] stands for this setting: Plasmodium falciparum, 3D7, 48 h, read-out: P. falciparum 3D7 IC50, 48 h, 48 h assay (fast action).
Where [5] appears, read: Plasmodium falciparum, 3D7, 72 h, read-out: P. falciparum 3D7 IC50, 72 h, 72 h assay.
Setting [6] is: Plasmodium falciparum, 3D7, 96 h, read-out: P. falciparum 3D7 IC50, 96 h, 96 h assay (slow action).

The values that follow come from paper PMC8100350 (International Journal for Parasitology: Drugs and Drug …, 2021).

Each structure is given as a SMILES string. Where two headings read alike, the source gives them in different places.

With `O=C1C(O)=C([C@H]2CC[C@H](c3ccc(Cl)cc3)CC2)C(=O)c2ccccc21` [ATQ, atovaquone], in the assay on P. falciparum C2B, the “Resistance Index (RI), C2B versus 3D7, text summary” value is more than 2000.
For `CCN(CC)CCCC(C)Nc1ccnc2cc(Cl)ccc12` (stereo not shown) [Chloroquine], the “RI (Dd2 IC50/3D7 IC50), 48h” value with P. falciparum Dd2 (48 h assay) was 3. In addition, the “RI (Dd2 IC50/3D7 IC50), 72h” value with P. falciparum Dd2 (72 h assay) is recorded as 3. Also, the “RI (Dd2 IC50/3D7 IC50), 96h” value in the assay with P. falciparum Dd2 (96 h assay) turned out to be 7. The IC50 stood at 27.3 ± 13.3 µM in assay [1]; 0.008 ± 0.002 µM in the assay on P. falciparum 3D7 (setting [4]); 0.006 ± 0.004 µM in the assay on P. falciparum 3D7 (setting [5]); 0.004 ± 0.002 µM in the assay with P. falciparum 3D7 (setting [6]); 35.4 ± 3.6 µM in assay [3]. Moreover, in the assay on P. falciparum 3D7 (NFF or HEK293 IC50 / P. falciparum 3D7 72 h IC50), the “PfSI, Selectivity Index (mammalian cell IC50/P. falciparum IC50)” value is reported as 4555–5896. Besides, in assay [2], the “rescue of growth inhibitory activity by IPP supplementation” value was “not rescued”.
For the molecule `CCC[C@@H]1C[C@@H](C(=O)N[C@@H]([C@H]2O[C@H](SC)[C@H](O)[C@@H](O)[C@H]2O)[C@H](C)Cl)N(C)C1` [Clindamycin, clindamycin], the IC50 in the assay on P. falciparum 3D7 (setting [4]) is more than 50 µM; in the assay on P. falciparum 3D7 (setting [5]), 0.009 ± 0.002 µM; in the assay on P. falciparum 3D7 (setting [6]), 0.005 ± 0.002 µM; in assay [2] (read-out: P. falciparum 3D7 IC50, +IPP), more than 0.5 µM; in assay [2] (read-out: P. falciparum 3D7 IC50, -IPP) it was 0.004 ± 0.001 µM. In addition, in assay [2], the “rescue of growth inhibitory activity by IPP supplementation” value was “rescued”.
Turning to `CCOC(=O)N[C@@H]1CC[C@@H]2[C@@H](C1)C[C@H]1C(=O)O[C@H](C)[C@H]1[C@H]2/C=C/c1ccc(-c2cccc(F)c2)cn1` [Vorapaxar], the “fold less active than himbeline” value in the assay on P. falciparum 3D7 (96 h assays, 3D7) was ~ 6 fold. Further, the IC50 in the assay with P. falciparum 3D7 (setting [4]) stood at 11.2 ± 3 µM; in the assay on P. falciparum 3D7 (setting [5]), 3.93 ± 1.07 µM; in the assay with P. falciparum 3D7 (setting [6]), 3.5 µM; in the assay on P. falciparum 3D7 (read-out: P. falciparum 3D7 IC50, 96 h, 96 h assay (slow action)), 3.52 ± 0.25 µM.

Usually IC50 stands for the concentration that inhibits the measured activity by half.
